Data reported in the RNAGym collection of RNA variant scans (doi:10.1126/science.aae0568).
This sample holds only a part of the variants without activity.

B1: tRNA (parent)
chain: GUUCCGUUGGCGUAAUGGUAACGCGUCUCCCUCCUAAGGAGAAGACUGCGGGUUCGAGUCCCGUACGGAACG

Variants of: B1
Experiment: yeast fitness relative to wild type (ratio to wild type); higher = fitter; tRNA-Arg(CCU), competitive growth, 37 C, YPD
Outline: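 Changes in genotype frequencies gave Darwinian fitness relative to wild type. Frequencies were read by 100-nucleotide paired-end sequencing of gene amplicons before and after pooled Saccharomyces cerevisiae strains, carrying tRNA-Arg(CCU) gene variants at the native locus, were competed in YPD at 37°C for 24 hours in six replicates. A genotype was kept only with ≥ 100 starting reads, and estimates < 0.5 were set to 0.5.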

Going from GUUCCGUUGGCGUAAUGGUAACGCGUCUCCCUCCUAAGGAGAAGACUACGGGUUCGAGUGCCGUACGGACCG to GUUCCGUUGGCGUAAUGGUAACGCGUCUCCCUCCUAAGGAGAAGACUACGGAUUCGAGUCCCGUACCGAACG, the yeast fitness rises from at most 0.5 to 0.536.

Compared with GUUCCGUUGGCGUAAUGGUAACGCGUCUCCCUCCUAAGGAGAAGACUACGGAUUCGAGUCCCGUACAGAACG, GUUCCGUUGGCGUAAUGGUAACGCGUCUCCCUCCUAAGGAGAAGACUACGGGUUCGAGUCCCGUACGGCACG is higher in yeast fitness: 0.648 for the first, 0.96 for the second.

Going from GUUCCGUUGGCGUAAUGGUAACGCGUCUCCCUCCUAAGGAGAAGACUCCGGGUUCGGGUCCCGUACGGUACG to GUUCCGUUGGCGUAAUGGUAACGCGUCUCCCUCCUAAGGAGAAGACGGCCGGUUCGAGUCCCGUACGGAACG, the yeast fitness falls from 0.562 to at most 0.5.

Going from GUUCCGUUGGCGUAAUGGUAACGCGUCUCCCUCCUAAGGAGAAGACUCCGGGUUAGAGUCCCGUACGGAACG to GUUCCGUUGGCGUAAUGGUAACGCGUCUCCCUCCUAAGGAGAAGACUCCGGGUUGGAGUCCCGUACGGAACG, the yeast fitness rises from 0.703 to 0.78.

First: GUUCCGUUGGCGUAAUGGUAACGCGUCUCCCUCCUAAGGAGAAGACUACGGGUUCCAGUCCUGUACGGAACG
Second: GUUCCGUUGGCGUAAUGGUAACGCGUCUCCCUCCUAAGGAGAAGACUACGGCUCCGAGUCCCGUAUGGAACG
The yeast fitness of the first is higher: 0.65 for the first, at most 0.5 for the second.

Going from GUUCCGUUGGCGUAAUGGUAACGCGUCUCCCUCCUAAGGAGAAGACUACGGGUUCGAGUCCCGUAGGGAGCG to GUUCCGUUGGCGUAAUGGUAACGCGUCUCCCUCCUAAGGAGAAGACUACGGGUUCGAGUCCCCUACGGAACG, the yeast fitness rises from 0.632 to 0.89.

Compared with GUUCCGUUGGCGUAAUGGUAACGCGUCUCCCUCCUAAGGAGAAGACUACGGGUUCGAGUCCCAUCCGGAACG, GUUCCGUUGGCGUAAUGGUAACGCGUCUCCCUCCUAAGGAGAAGACUACAGGUUCGAGUCCCGUACGGAUCG is higher in yeast fitness: at most 0.5 for the first, 0.812 for the second.

First: GUUCCGUUGGCGUAAUGGUAACGCGUCUCCCUCCUAAGGAGAAGACUACGGGUUCAAGUCCCGUACGGAACG
Second: GUUCCGUUGGCGUAAUGGUAACGCGUCUCCCUCCUAAGGAGAAGACUACGGGUUUGAGUGCCGUACGGAACG
The yeast fitness of the first is higher: 1.02 for the first, 0.727 for the second.

Compared with GUUCCGUUGGCGUAAUGGUAACGCGUCUCCCUCCUAAGGAGAAGACUACGGGUUCGAGUCCCGUACUGAACG, GUUCCGUUGGCGUAAUGGUAACGCGUCUCCCUCCUAAGGAGAAGACUACCGGUUCGAGUCCCGUACGGAACG is higher in yeast fitness: 0.9 for the first, 1.07 for the second.

Going from GUUCCGUUGGCGUAAUGGUAACGCGUCUCCCUCCUAAGGAGAAGACUACGGGUUCGAGCCCCGUACGGAACG to GUUCCGUUGGCGUAAUGGUAACGCGUCUCCCUCCUAAGGAGAAGACUAUGGGUUCGAGUCCCGUACGGAACG, the yeast fitness rises from 0.934 to 0.97.

Compared with GUUCCGUUGGCGUAAUGGUAACGCGUCUCCCUCCUAAGGAGAAGACUCCGGGUUCGCGUCCCGUACGGAACG, GUUCCGUUGGCGUAAUGGUAACGCGUCUCCCUCCUAAGGAGAAGACGGCGGGUUCGAGUCCCAUACGGAACG is lower in yeast fitness: 0.594 for the first, 0.561 for the second.

Compared with GUUCCGUUGGCGUAAUGGUAACGCGUCUCCCUCCUAAGGAGAAGACUACGGCUUCGCGUCCCGUACGGAACG, GUUCCGUUGGCGUAAUGGUAACGCGUCUCCCUCCUAAGGAGAAGACUCUGGGUUCGAGUCCCGUACGGAUCG is higher in yeast fitness: 0.622 for the first, 0.724 for the second.

Going from GUUCCGUUGGCGUAAUGGUAACGCGUCUCCCUCCUAAGGAGAAGACUACGGGUUUGAGUCCCGUACGGUACG to GUUCCGUUGGCGUAAUGGUAACGCGUCUCCCUCCUAAGGAGAAGACUCCGGGUUCGAGUCCCGUGCGGAACG, the yeast fitness rises from 0.522 to 1.01.

First: GUUCCGUUGGCGUAAUGGUAACGCGUCUCCCUCCUAAGGAGAAGACUCCGGGUUCGAGUCCCGUUCGGAACG
Second: GUUCCGUUGGCGUAAUGGUAACGCGUCUCCCUCCUAAGGAGAAGACUACGGGUUCGAGUCACGUCCGGAACG
The yeast fitness of the first is higher: 0.75 for the first, at most 0.5 for the second.

Compared with GUUCCGUUGGCGUAAUGGUAACGCGUCUCCCUCCUAAGGAGAAGACUACGCGUUCGAGUACCGCACGGAACG, GUUCCGUUGGCGUAAUGGUAACGCGUCUCCCUCCUAAGGAGAAGACUCGGGGUUCGAGUCCCGUACGGAACG is lower in yeast fitness: 0.853 for the first, 0.621 for the second.

Compared with GUUCCGUUGGCGUAAUGGUAACGCGUCUCCCUCCUAAGGAGAAGACUACGGGUUCGACUCCCGUACGGAACG, GUUCCGUUGGCGUAAUGGUAACGCGUCUCCCUCCUAAGGAGAAGACUACGGGUUCGAGUCCGGUACGGUACG is higher in yeast fitness: 0.979 for the first, 1.03 for the second.

Going from GUUCCGUUGGCGUAAUGGUAACGCGUCUCCCUCCUAAGGAGAAGACUACGGGUUAGACUCCCGUACGGAACG to GUUCCGUUGGCGUAAUGGUAACGCGUCUCCCUCCUAAGGAGAAGACUACGGGUUCGAGUCCCGUAAGGAACG, the yeast fitness rises from 0.516 to 0.929.

First: GUUCCGUUGGCGUAAUGGUAACGCGUCUCCCUCCUAAGGAGAAGACGGCGGGUUCAAGUCCCGUACGGAACG
Second: GUUCCGUUGGCGUAAUGGUAACGCGUCUCCCUCCUAAGGAGAAGACUACGGGUUCGAGUCCCGUACGGAACG
The yeast fitness of the first is lower: 0.646 for the first, 0.982 for the second.

Compared with GUUCCGUUGGCGUAAUGGUAACGCGUCUCCCUCCUAAGGAGAAGACUCCGGGUUCGAGUCCCGUACGGAACG, GUUCCGUUGGCGUAAUGGUAACGCGUCUCCCUCCUAAGGAGAAGACUACGGGUUCGAGUCCCGUAAAGAACG is lower in yeast fitness: 0.977 for the first, at most 0.5 for the second.

Going from GUUCCGUUGGCGUAAUGGUAACGCGUCUCCCUCCUAAGGAGAAGACUCCGGGUUCGAGUCCCGUACGGCACG to GUUCCGUUGGCGUAAUGGUAACGCGUCUCCCUCCUAAGGAGAAGACGGCGGGUUCGAGUCCCGUACGUAACG, the yeast fitness falls from 1.05 to 0.568.

Compared with GUUCCGUUGGCGUAAUGGUAACGCGUCUCCCUCCUAAGGAGAAGACUACGGGUUCGAGUCGCGUACGGACCG, GUUCCGUUGGCGUAAUGGUAACGCGUCUCCCUCCUAAGGAGAAGACGGCGAGUUCGAGUCCCGUACGGAACG is higher in yeast fitness: 0.531 for the first, 0.588 for the second.

First: GUUCCGUUGGCGUAAUGGUAACGCGUCUCCCUCCUAAGGAGAAGACUACGGGUUCGAGUCCAGUACGGAACG
Second: GUUCCGUUGGCGUAAUGGUAACGCGUCUCCCUCCUAAGGAGAAGACUACGGGUUCGAGUCUCGUACGGAACG
The yeast fitness of the first is lower: 0.978 for the first, 1.04 for the second.

First: GUUCCGUUGGCGUAAUGGUAACGCGUCUCCCUCCUAAGGAGAAGACUACGGGUUCGAGUCACGUACGGAACG
Second: GUUCCGUUGGCGUAAUGGUAACGCGUCUCCCUCCUAAGGAGAAGACUACGGGUUCGUGUCCCGUUAGGAACG
The yeast fitness of the first is higher: 0.682 for the first, at most 0.5 for the second.

GUUCCGUUGGCGUAAUGGUAACGCGUCUCCCUCCUAAGGAGAAGACUCUGGGUUCGAGUACCGUUCGGAACG and GUUCCGUUGGCGUAAUGGUAACGCGUCUCCCUCCUAAGGAGAAGACUACGGGUUGGAGUCCUGUACGGAACG cannot be ordered by yeast fitness: at most 0.5 for the first, at most 0.5 for the second.

Compared with GUUCCGUUGGCGUAAUGGUAACGCGUCUCCCUCCUAAGGAGAAGACUCUGGGUGCGAGUCCCGUAAGGAACG, GUUCCGUUGGCGUAAUGGUAACGCGUCUCCCUCCUAAGGAGAAGACUCUGGGUUCGAGUCCCGUUCGGUACG is lower in yeast fitness: 0.624 for the first, at most 0.5 for the second.

First: GUUCCGUUGGCGUAAUGGUAACGCGUCUCCCUCCUAAGGAGAAGACUACGGGUUCGAGUGCCCUACGGAACG
Second: GUUCCGUUGGCGUAAUGGUAACGCGUCUCCCUCCUAAGGAGAAGACUACGGGUUCGAGUCCCGUAUGGCACG
The yeast fitness of the first is lower: at most 0.5 for the first, 0.719 for the second.

Going from GUUCCGUUGGCGUAAUGGUAACGCGUCUCCCUCCUAAGGAGAAGACUACGGGUUCGAGUCCCGUCCGGAACG to GUUCCGUUGGCGUAAUGGUAACGCGUCUCCCUCCUAAGGAGAAGACUACGGGUUCGAGUCCCGUACGUACCG, the yeast fitness falls from 0.901 to 0.809.

Compared with GUUCCGUUGGCGUAAUGGUAACGCGUCUCCCUCCUAAGGAGAAGACUCAGGGAUCAACUCCCGUACGGAACG, GUUCCGUUGGCGUAAUGGUAACGCGUCUCCCUCCUAAGGAGAAGACUCUGGGUUCGAGUCCUGUACGGAACG is higher in yeast fitness: 0.611 for the first, 0.637 for the second.

Compared with GUUCCGUUGGCGUAAUGGUAACGCGUCUCCCUCCUAAGGAGAAGACUACGAGUUCGAGCCCCGUACGGAACG, GUUCCGUUGGCGUAAUGGUAACGCGUCUCCCUCCUAAGGAGAAGACUACGGGUUCGGGUCCCGUACGGAACG is higher in yeast fitness: 0.956 for the first, 0.972 for the second.

Compared with GUUCCGUUGGCGUAAUGGUAACGCGUCUCCCUCCUAAGGAGAAGACUACGCGUUCGAGUCCCGUACGGAACG, GUUCCGUUGGCGUAAUGGUAACGCGUCUCCCUCCUAAGGAGAAGACGGCGGGUUCGAGACCCGUAAGGACCG is lower in yeast fitness: 0.655 for the first, at most 0.5 for the second.

Going from GUUCCGUUGGCGUAAUGGUAACGCGUCUCCCUCCUAAGGAGAAGACUACGGGUUAGAGUGCCGUACGGAACG to GUUCCGUUGGCGUAAUGGUAACGCGUCUCCCUCCUAAGGAGAAGACUACGGGUUCGAGUUCCGUUCGGAACG, the yeast fitness rises from 0.513 to 0.726.

First: GUUCCGUUGGCGUAAUGGUAACGCGUCUCCCUCCUAAGGAGAAGACUACGGGUUCGAGUACCGUACGGAACG
Second: GUUCCGUUGGCGUAAUGGUAACGCGUCUCCCUCCUAAGGAGAAGACUACGGGUUCGAGUUCCGUACGGAACG
The yeast fitness of the first is lower: 0.695 for the first, 0.847 for the second.

Compared with GUUCCGUUGGCGUAAUGGUAACGCGUCUCCCUCCUAAGGAGAAGACUACGGGUUCGAGUCCCGUACGGAGCG, GUUCCGUUGGCGUAAUGGUAACGCGUCUCCCUCCUAAGGAGAAGACUACGGGUUCGACUCCCGUAUGGAACG is lower in yeast fitness: 1.12 for the first, 0.714 for the second.

Compared with GUUCCGUUGGCGUAAUGGUAACGCGUCUCCCUCCUAAGGAGAAGACUACGCGUUCGAGUCCCGUACCGAACG, GUUCCGUUGGCGUAAUGGUAACGCGUCUCCCUCCUAAGGAGAAGACUACGGGUUUGAGUCCCGUCCGGAACG is higher in yeast fitness: at most 0.5 for the first, 0.627 for the second.

GUUCCGUUGGCGUAAUGGUAACGCGUCUCCCUCCUAAGGAGAAGACUACUGGUGCGAGUCCCGUACGGAUCG and GUUCCGUUGGCGUAAUGGUAACGCGUCUCCCUCCUAAGGAGAAGACUACGGGUUCGAGUCGCGUCCGGAACG cannot be ordered by yeast fitness: at most 0.5 for the first, at most 0.5 for the second.

Going from GUUCCGUUGGCGUAAUGGUAACGCGUCUCCCUCCUAAGGAGAAGACUACGGGUUCGAGUCUCGUACGGACCG to GUUCCGUUGGCGUAAUGGUAACGCGUCUCCCUCCUAAGGAGAAGACUACGGGUUCGAGUCACGUACGUAACG, the yeast fitness falls from 0.989 to 0.561.

Going from GUUCCGUUGGCGUAAUGGUAACGCGUCUCCCUCCUAAGGAGAAGACUACGGGCUCGAGUACCGUACGGAACG to GUUCCGUUGGCGUAAUGGUAACGCGUCUCCCUCCUAAGGAGAAGACUACGGGUUCGAGUCCCGCACGGAACG, the yeast fitness rises from at most 0.5 to 0.816.

In the case of GUUCCGUUGGCGUAAUGGUAACGCGUCUCCCUCCUAAGGAGAAGACUACGGGUCCGAGUCCCGUACGGAACG, the yeast fitness is reported as 0.929.
